Shown is part of a subset that was picked to be rich in hits.
INS-1E rescue = rescue of cytokine-induced death in INS-1E beta cells; INS-1E cytokine-induced death, ATP luminescence, 48 h; normalised: neutral wells 0, positive control 100; protection from cytokine-induced ATP loss, % at 10 µM; 20,000 tested, 0.1% active; AID 488910;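 active = mean replicate protection from cytokine-induced ATP loss at least 50% and at least 75% of replicates each reaching 50%; inconclusive = meets only one of the two criteria, mean or replicate share; inactive = fails both the mean and replicate share criteria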
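Test system: INS-1E rat cells | Quantity: 8000 cells per well | Medium: Phenol-red-free RPMI with 5% fetal bovine serum | Reagent: Cytokine cocktail of IFN-γ, TNF-α and IL-1β | Doses: One compound concentration, pin transfer | Timing: 48 h co-treatment, 10 min post-lysis read | Technique: Luminescent ATP assay (CellTiter-Glo)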
YB-1 expr inh = YB-1 expression inhibition | U2OS, qRT-PCR YB-1 vs CDIP delta delta Cp, 16 h; active compounds read high; zero = DMSO, each unit about twofold | delta delta Cp (YB-1 minus CDIP) (concentration not given with the values) | AID 434959 | 30,000 tested, 0.37% active;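 active = delta delta Cp rounded down to an integer at or above 3, about 3 SD of DMSO wells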;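 also: higher means less YB-1 transcript or more CDIP transcript relative to DMSO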
T cruzi HTS = blocks T. cruzi growth inside host cells | intracellular Trypanosoma cruzi in host cells, plate reader | activity score (inhibition), % at 5.01 µM | AID 651903 | 22,000 tested, 4.9% active; in the data active = activity score above about 55%; inconclusive = no clear call, values can overlap the other calls;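 also: parasites and compound incubated about four days before reading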
Numbers stand for hits; . = inactive; ? = inconclusive; / = not tested or not shown.

SMILES	INS-1E rescue	YB-1 expr inh	T cruzi HTS
C[C@H](CO)N1C[C@H](C)[C@@H](CN(C)Cc2ccc(-c3ccccc3)cc2)Oc2ccc(NC(=O)Nc3ccc(C(F)(F)F)cc3)cc2C1=O	.	.	.
C[C@@H]1CN([C@@H](C)CO)C(=O)c2cc(NC(=O)Nc3ccc(C(F)(F)F)cc3)ccc2O[C@@H]1CN(C)Cc1ccc(-c2ccccc2)cc1	.	.	64.0
COc1cc(C(=O)OC[C@@]2(O)CO[C@H](OC3C(CO)OC(Oc4cc(OC)c(OC)c(OC)c4)C(O)C3O)[C@@H]2O)cc(OC)c1O (stereo partly drawn)	/	.	/
C[C@H]1CN([C@@H](C)CO)C(=O)Cc2cc(NS(=O)(=O)c3ccc(F)cc3)ccc2O[C@H]1CN(C)Cc1ccc(Oc2ccccc2)cc1	.	.	.
C[C@H](CO)N1C[C@H](C)[C@H](CN(C)Cc2ccc3c(c2)OCO3)Oc2ccc(NC(=O)CCCCCC(=O)Nc3ccccc3N)cc2C1=O	.	.	.
C[C@H]1CN([C@@H](C)CO)C(=O)c2cccc(NC(=O)c3nc4ccccc4s3)c2O[C@H]1CN(C)C(=O)Nc1ccc(C(F)(F)F)cc1	.	.	78.6
C[C@@H]1CN([C@@H](C)CO)C(=O)c2cccc(NC(=O)c3nc4ccccc4s3)c2O[C@H]1CN(C)C(=O)Nc1ccc(C(F)(F)F)cc1	.	.	83.9
CC(C)(C)OC(=O)N1CCC[C@H]1/C=N/NC(=O)c1ccc(C(=O)NO)cc1	.	.	.
C[C@@H]1CN([C@@H](C)CO)C(=O)c2cccc(NC(=O)CCCCCC(=O)Nc3ccccc3N)c2O[C@H]1CN(C)Cc1ccc2c(c1)OCO2	.	.	59
O=S(=O)(Cc1nc(-c2ccccc2Cl)cs1)c1cccs1	/	.	/
CC(C)(C)OC(=O)N[C@@H](Cc1ccccc1)c1n[nH]c(=S)o1	/	.	/
C[C@H]1CN([C@@H](C)CO)C(=O)c2cccc(NC(=O)c3nc4ccccc4s3)c2O[C@@H]1CN(C)C(=O)Nc1ccc(C(F)(F)F)cc1	.	.	74.5
Cc1cc(NC(=O)c2ccc(N)cc2)c(N)cc1N	/	.	/
C[C@@H]1CN([C@H](C)CO)C(=O)Cc2cc(NC(=O)Cc3cn(C)c4ccccc34)ccc2O[C@@H]1CN(C)Cc1ccc(Oc2ccccc2)cc1	.	.	65
C[C@H]1CN([C@@H](C)CO)C(=O)c2cccc(NC(=O)c3ccc(-c4nccs4)cc3)c2O[C@@H]1CN(C)Cc1ccc(-c2ccccc2)cc1	.	.	70.3
C[C@@H]1CN([C@H](C)CO)C(=O)Cc2cc(NS(=O)(=O)c3ccc(Cl)cc3)ccc2O[C@H]1CN(C)Cc1ccccc1	.	.	73
C[C@@H]1CN([C@H](C)CO)C(=O)c2cc(NC(=O)Nc3ccc(C(F)(F)F)cc3)ccc2O[C@H]1CN(C)Cc1ccc(-c2ccccc2)cc1	.	.	85.9
C=C(Oc1cccc(C(=O)O)c1)C(=O)O	/	.	/
C[C@H](CO)N1C[C@H](C)[C@H](CN(C)Cc2ccc(Cl)c(Cl)c2)Oc2ccc(NC(=O)Cc3cn(C)c4ccccc34)cc2CC1=O	.	.	.
C[C@@H]1CN([C@H](C)CO)C(=O)c2cccc(NC(=O)c3nc4ccccc4s3)c2O[C@@H]1CN(C)C(=O)Nc1ccc(F)cc1	.	.	.
C[C@@H]1CN([C@H](C)CO)C(=O)c2cccc(NC(=O)c3ccncc3)c2O[C@@H]1CN(C)Cc1ccccc1	.	.	.
NS(=O)(=O)c1ccc(N=Cc2c(O)[nH]c3ccccc23)cc1	/	.	/
CCOC(=O)c1c(CSc2nc(C)ccc2C#N)oc2ccc(OC(C)=O)cc12	/	.	/
COCCOC(=O)N1C(=O)[C@@]2(c3cc(C#CC4(O)CCCCCC4)ccc31)[C@H](C(=O)NC[C@H](O)c1ccccc1)[C@H]1C(=O)O[C@H](c3ccccc3)[C@H](c3ccccc3)N1[C@@H]2c1ccccc1OCCO	/	.	/
C[C@@H]1CN([C@@H](C)CO)C(=O)c2cccc(NC(=O)C3CC3)c2O[C@H]1CN(C)Cc1ccc(C(=O)Nc2ccccc2N)cc1	.	.	.
SMILES	INS-1E rescue	YB-1 expr inh	T cruzi HTS
O=C1O[C@@H](c2ccccc2)[C@@H](c2ccccc2)N2[C@@H](c3ccc(OCCO)cc3)[C@]3(C(=O)Nc4ccc(C#CC5=CCCCC5)cc43)[C@@H](C(=O)NC[C@H](O)c3ccccc3)[C@H]12	/	.	/
C[C@H](CO)N1C[C@H](C)[C@H](CN(C)Cc2ccc(C(=O)Nc3ccccc3N)cc2)Oc2c(NC(=O)NC3CCCCC3)cccc2C1=O	.	.	58
C=CC[C@@]1(C(=O)NCc2ccccc2)N=C(c2ccc(OCCCO)cc2)O[C@@H]1c1ccccc1	/	.	/
C/C=C1/[C@H](O[C@@H]2O[C@H](CO)[C@@H](O)[C@H](O)[C@H]2O)OC=C(C(=O)OC)[C@H]1CC(=O)OCCc1ccc(O)cc1	/	.	/
C[C@@H]1CN([C@@H](C)CO)C(=O)c2cc(NC(=O)Cc3ccccc3)ccc2O[C@@H]1CN(C)Cc1ccc(C(F)(F)F)cc1	/	.	.
COC(=O)CCCCCCC(=O)N/N=C/c1ccc(OCCO)cc1	.	.	.
C[C@H]1CN([C@@H](C)CO)C(=O)c2cccc(NC(=O)NC3CCCCC3)c2O[C@H]1CN(C)Cc1ccc(C(=O)Nc2ccccc2N)cc1	.	.	60
CN1CCN(c2ncc3c(=S)[nH]c(=S)[nH]c3n2)CC1	/	.	/
C[C@@H]1CN([C@H](C)CO)C(=O)c2cccc(NC(=O)c3ccncc3)c2O[C@H]1CN(C)C	.	.	.
C[C@H](CO)N1C[C@H](C)[C@H](CN(C)S(=O)(=O)c2ccc(Cl)cc2)Oc2c(NC(=O)c3ccc(-c4nccs4)cc3)cccc2C1=O	.	.	63.4
CC(C)NC(=O)Nc1cccc2c1O[C@H](CN(C)Cc1ccc(C(=O)Nc3ccccc3N)cc1)[C@H](C)CN([C@@H](C)CO)C2=O	.	.	.
C[C@H](CO)N1C[C@H](C)[C@@H](CN(C)Cc2ccc3c(c2)OCO3)Oc2ccc(NC(=O)CCCCCC(=O)Nc3ccccc3N)cc2C1=O	.	.	.
C[C@H]1CN([C@@H](C)CO)C(=O)c2cccc(NC(=O)c3ccc(-c4nccs4)cc3)c2O[C@H]1CN(C)Cc1ccc(C(=O)Nc2ccccc2N)cc1	.	.	71.4
O=C1CC2(CCCC2)C(=O)N1c1cc(C(F)(F)F)cc(C(F)(F)F)c1	/	.	/
COc1cc(C(=O)OCC2(O)COC(OCC3OC(Oc4c(OC)cc(CO)cc4OC)C(O)C(O)C3O)C2O)cc(OC)c1O (stereo not drawn)	/	7.1	/
C[C@@H]1CN([C@@H](C)CO)C(=O)c2cc(NC(=O)Nc3ccc(C(F)(F)F)cc3)ccc2O[C@H]1CN(C)Cc1ccc(-c2ccccc2)cc1	.	.	.
CCN(CCS(=O)(=O)c1ccc(Cl)cc1)S(=O)(=O)c1ccc(Cl)cc1	/	.	/
COc1cc(Cl)c(C(F)(F)F)cc1NC(=O)c1c(OC)cccc1OC	/	.	/
C[C@@H]1CN([C@H](C)CO)C(=O)c2cccc(NC(=O)c3nc4ccccc4s3)c2O[C@H]1CN(C)C(=O)Nc1ccc(C(F)(F)F)cc1	.	.	60.7
O=C(CSc1nnc(-c2cccnc2)n1-c1ccccc1)NCc1ccccc1	/	.	/
COC(=O)C1=COC(OC2OC(CO)C(O)C(O)C2O)C2C1C(O)CC2(C)OC(C)=O (stereo not drawn)	/	.	/

From PubChem
